The source of these data is ChEMBL document CHEMBL4819011, “Structure-based discovery of 1H-indole-2-carboxamide derivatives as potent ASK1 inhibitors for potential treatment of ulcerative colitis” (Eur J Med Chem, 2021).

The target in assay [1] is T1, Mitogen-activated protein kinase kinase kinase 5 (Homo sapiens, UniProt Q99683).
T1 sequence (Q99683 whole entry): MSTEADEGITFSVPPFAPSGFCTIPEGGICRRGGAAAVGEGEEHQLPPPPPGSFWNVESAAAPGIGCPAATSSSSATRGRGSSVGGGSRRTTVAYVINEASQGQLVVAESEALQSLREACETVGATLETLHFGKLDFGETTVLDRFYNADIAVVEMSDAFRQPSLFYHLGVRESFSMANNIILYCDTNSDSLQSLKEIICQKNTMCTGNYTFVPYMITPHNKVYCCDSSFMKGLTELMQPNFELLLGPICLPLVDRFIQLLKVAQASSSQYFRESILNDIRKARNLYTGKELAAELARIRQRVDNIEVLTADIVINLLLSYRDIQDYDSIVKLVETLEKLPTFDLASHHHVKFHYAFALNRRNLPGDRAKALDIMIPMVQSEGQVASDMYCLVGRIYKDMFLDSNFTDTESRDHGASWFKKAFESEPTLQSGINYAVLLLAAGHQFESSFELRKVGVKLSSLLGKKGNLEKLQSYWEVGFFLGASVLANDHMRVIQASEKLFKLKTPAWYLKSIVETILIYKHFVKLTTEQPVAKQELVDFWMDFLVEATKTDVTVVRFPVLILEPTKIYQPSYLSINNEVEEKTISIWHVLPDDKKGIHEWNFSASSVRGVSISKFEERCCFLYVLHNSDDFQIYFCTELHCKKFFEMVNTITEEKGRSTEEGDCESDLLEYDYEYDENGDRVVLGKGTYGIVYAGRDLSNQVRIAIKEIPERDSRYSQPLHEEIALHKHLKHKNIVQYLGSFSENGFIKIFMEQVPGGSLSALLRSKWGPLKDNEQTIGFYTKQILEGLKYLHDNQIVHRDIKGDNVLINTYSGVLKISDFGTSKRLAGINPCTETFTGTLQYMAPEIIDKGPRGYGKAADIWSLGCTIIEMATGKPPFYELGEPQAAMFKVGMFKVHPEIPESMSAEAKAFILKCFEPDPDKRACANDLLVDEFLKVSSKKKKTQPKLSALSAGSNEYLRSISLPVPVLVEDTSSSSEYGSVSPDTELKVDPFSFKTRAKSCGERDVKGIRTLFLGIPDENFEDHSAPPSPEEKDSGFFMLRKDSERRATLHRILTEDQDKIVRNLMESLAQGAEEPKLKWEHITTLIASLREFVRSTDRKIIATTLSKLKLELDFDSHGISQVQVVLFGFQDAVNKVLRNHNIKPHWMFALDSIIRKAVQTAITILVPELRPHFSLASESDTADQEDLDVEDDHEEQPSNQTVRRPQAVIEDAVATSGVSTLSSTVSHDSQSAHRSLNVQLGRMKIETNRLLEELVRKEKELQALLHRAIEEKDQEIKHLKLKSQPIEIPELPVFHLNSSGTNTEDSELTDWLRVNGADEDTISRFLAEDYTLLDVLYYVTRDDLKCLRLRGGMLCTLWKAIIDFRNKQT
As to the kind of experiment: Inhibition of N-terminal GST-tagged recombinant human full length ASK1 expressed in baculovirus-infected Sf21 cells using STK-Substrate-3 biotin as substrate in presence of ATP measured after 2 hrs by HTRF assay. The procedure, abridged:
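HTRF assay with full-length recombinant human ASK1 at final 2 nM, in buffer containing 5 mM MgCl₂ and 1 mM DTT, 2% DMSO. Reaction run with STK-Substrate 3-biotin (final 2 µM) and ATP for 2 h at rt. STK S3 antibody-Eu then added and incubated a further 1 h. Read at 340 nm excitation and 665 nm emission. IC50 reported as mean ± SD from two independent experiments.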
In general terms: In TR-FRET formats the signal depends on donor and acceptor labels being close together.

For assay [2], the target named is T1, Mitogen-activated protein kinase kinase kinase 5. As to the kind of experiment: Inhibition of ASK1 (unknown origin).

As to `CC(C)n1cnnc1-c1cccc(NC(=O)c2cc3c(-c4cnn(C)c4)cccc3[nH]2)n1`, the IC50 in assay [1] turned out to be 19.6 nM.
On the same count and under the same terms, the same measure for `CC(C)n1cnnc1-c1cccc(NC(=O)c2cc3ccccc3o2)n1`: 152 nM; for `CC(C)n1cnnc1-c1cccc(NC(=O)c2cc3cccc(-c4ccsc4)c3[nH]2)n1`: 153 nM.
On the same count and under the same terms, the same measure for `CC(C)n1cnnc1-c1cccc(NC(=O)c2cc3cccnc3[nH]2)n1`: 125 nM.
The same measure, in the same setting: the same measure for `COc1ccc2cc(C(=O)Nc3cccc(-c4nncn4C(C)C)n3)[nH]c2c1`: 54.3 nM; for `CC(C)n1cnnc1-c1cccc(NC(=O)c2cc3cccc(Cl)c3[nH]2)n1`: 89.6 nM; for `CC(C)n1cnnc1-c1cccc(NC(=O)c2[nH]c3ccccc3c2-c2ccoc2)n1`: 143 nM.
Turning to `Cc1c(C(=O)Nc2cccc(-n3cnnn3)c2)oc2ccccc12`, the 50% inhibitory concentration (IC50) in assay [1] was 16700 nM.
Still for that read-out and setting: the same measure for `Cc1c(C(=O)Nc2cccc(-c3nncn3C(C)C)n2)[nH]c2ccccc12`: 88.2 nM; for `C[C@H](CO)n1cnnc1-c1cccc(NC(=O)c2cc3ccccc3[nH]2)n1`: 65.5 nM; for `CC(=O)Nc1cccc2cc(C(=O)Nc3cccc(-c4nncn4C(C)C)n3)[nH]c12`: 240 nM.
Same read-out and setting: the same measure for `CC(C)n1cnnc1-c1cccc(NC(=O)c2cc3ccc(-c4cn[nH]c4)cc3[nH]2)n1`: 37.5 nM; for `CC(C)n1cnnc1-c1cccc(NC(=O)c2cc3cccc(-c4ccncc4)c3[nH]2)n1`: 23.1 nM; for `CCOC(C)n1cc(-c2ccc3cc(C(=O)Nc4cccc(-c5nncn5C(C)C)n4)[nH]c3c2)cn1` (stereo not drawn): 91.1 nM.
Still for that read-out and setting: the same measure for `CC(C)n1cnnc1-c1cccc(NC(=O)c2cc3ccc(-c4cccnc4)cc3[nH]2)n1`: 68.5 nM; for `Cc1c(C(=O)Nc2cccc(-c3nncn3C(C)C)n2)oc2ccccc12`: 1110 nM.
Consider `CC(C)n1cnnc1-c1cccc(NC(=O)c2cc3ccccc3n2C)n1`, for which the IC50 in assay [1] was 743 nM.
Turning to `CC(C)n1cnnc1-c1cccc(NC(=O)c2cc3cccc(-c4cn[nH]c4)c3[nH]2)n1`, the 50% inhibitory concentration (IC50) in assay [1] came out at 38.9 nM.
Same read-out and setting: the value for `CC(C)n1cnnc1-c1cccc(NC(=O)c2cc3cc(-c4cn[nH]c4)ccc3[nH]2)n1` was 31.6 nM.
As to `Cc1cc(F)c(C(=O)Nc2cccc(-c3nncn3[C@@H](C)C(F)(F)F)n2)cc1-n1cnc(C2CC2)c1`, it took 4.3 nM to reach half-maximal inhibition in assay [2] (IC50).
For the compound `CC(C)n1cnnc1-c1cccc(NC(=O)c2cc3ccccc3[nH]2)n1`, the IC50 in assay [1] was 41.4 nM.
Turning to `CC(C)n1cnnc1-c1cccc(NC(=O)c2nc3ccccc3s2)n1`, the half-inhibitory concentration (IC50) in assay [1] amounted to 506 nM.
On to `CC(C)n1cnnc1-c1cccc(NC(=O)c2cc3ccc(-c4cnn(C5CCOCC5)c4)cc3[nH]2)n1`, for which, in assay [1], the half-inhibitory concentration (IC50) amounted to 73.7 nM.

As usually defined, the IC50 is the concentration needed to halve the response being measured.
